From ChEMBL document CHEMBL1127574, “Design and synthesis of ellipticinium salts and 1,2-dihydroellipticines with high selectivities against human CNS cancers in vitro” (1994)

What was measured:
Type in all cases: functional
Conditions in all cases: Homo sapiens
[1] = test system: CCRF-CEM; assay: Tested in vitro for cytotoxicity in CCRF-CEM cell lines
Procedure, shortened: (§1)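 Compounds dissolved in DMSO, then diluted 500-fold into aqueous medium. The resulting aqueous solutions or suspensions were added to the cultured human tumour cell lines, and the cells were exposed for 48 h. Growth was read colorimetrically in one of two ways: a metabolic assay in which viable cells reduce a tetrazolium salt to a formazan dye, or a protein stain for total cellular protein.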

[2] = test system: SF-268; assay: Tested in vitro for cytotoxicity in SF-268 cell lines; procedure, shortened: as §1
[3] = test system: A549; assay: Tested in vitro for cytotoxicity in A549/ATCC cell lines; procedure, shortened: as §1
[4] = test system: IGROV-1; assay: Tested in vitro for cytotoxicity in IGROV1 cell lines; procedure, shortened: as §1
[5] = test system: COLO 205; assay: Tested in vitro for cytotoxicity in COLO 205 cell lines; procedure, shortened: as §1
[6] = test system: DMS-114; assay: Tested in vitro for cytotoxicity in DMS114 cell lines; procedure, shortened: as §1
[7] = test system: CAKI-1; assay: Tested in vitro for cytotoxicity in CAKI-1 cell lines; procedure, shortened: as §1
[8] = test system: Malme-3M; assay: Tested in vitro for cytotoxicity in MALME-3M; procedure, shortened: as §1

Row | SMILES | GI50 [1] [µM] | GI50 [2] [µM] | GI50 [3] [µM] | GI50 [4] [µM] | GI50 [5] [µM] | GI50 [6] [µM] | GI50 [7] [µM] | GI50 [8] [µM]
1 | Cc1c2cc[n+](C[S+](C)[O-])cc2c(C)c2c1[nH]c1ccccc12 (stereo not drawn) | 40.6 | 2.46 | 71 | 29.5 | 31 | 6.6 | 35.8 | 
2 | COC(=O)C[n+]1ccc2c(C)c3[nH]c4ccccc4c3c(C)c2c1 | > 100 | 12.8 | > 100 | > 100 | > 100 | > 100 |  | > 100
3 | COCN1C=Cc2c(c(C)c3c([nH]c4ccccc43)c2C)C1 | 4.98 | 8.02 | 5.06 | 5.88 | 8.68 | 10.4 | 11.1 | 8.87
4 | Cc1c2cc[n+](CC(=O)O)cc2c(C)c2c1[nH]c1ccccc12 | > 100 | 97.1 | 77.3 | > 100 | > 100 | 76.8 |  | 26.3
5 | COC[n+]1ccc2c(C)c3[nH]c4ccccc4c3c(C)c2c1 | 14.6 | 0.679 | 1.79 | 9.2 | 4.7 | 2.28 | 19.2 | 0.647
6 | COC[n+]1ccc2c(C)c3[nH]c4ccc(OC)cc4c3c(C)c2c1 | 6.86 | 0.818 | 13.7 | 27.8 | 2.68 | 1.32 | 20.2 | 1.92
7 | Cc1ccc2[nH]c3c(C)c4c(c(C)c3c2c1)CN(C)C=C4 | 2.34 | 0.395 | 0.38 | 0.774 | 0.306 | 0.438 | 1.21 | 1.72
8 | COc1ccc2[nH]c3c(C)c4c(c(C)c3c2c1)CN(C)C=C4C=O | 60.4 | 1.12 | 75.7 | 31.2 | 16.2 | 2.5 | 73.2 | 40
9 | CC(=O)O[C@@H]1[C@@H](OC(C)=O)[C@@H](N2C=Cc3c(c(C)c4c([nH]c5ccccc54)c3C)C2)OC[C@@H]1OC(C)=O | 29 | 31 | 64 | 24.1 | 36.7 | 15.6 | > 100 | 30.2
10 | CSC[n+]1ccc2c(C)c3[nH]c4ccccc4c3c(C)c2c1 | 5.02 | 0.726 | 5.23 | 18.2 | 2.48 | 2.67 | 19.6 | 1.99
11 | Cc1c2cc[n+](CC#N)cc2c(C)c2c1[nH]c1ccccc12 | 100 | 13 | 97.5 | 35.6 | 34.6 | 44.7 | > 100 | 27.2
12 | Cc1c2ccncc2c(C)c2c1[nH]c1ccccc12 [ELLIPTECINE] | 0.415 | 0.816 | 0.41 | 0.862 | 0.588 | 0.552 | 1.01 | 2.52
